Here are results for five molecules from ChEMBL document CHEMBL1155259, “Synthesis and multidrug resistance reversal activity of dihydroptychantol A and its novel derivatives” (2009).

One experiment concerns K562. The experiment is described as follows: Cytotoxicity against human K562 cells at 10 uM after 48 hrs by MTT assay. Type of experiment: functional. Particulars: K562, 48 h. A digest of the protocol:
(§1)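 Cells grown in RPMI 1640 with 10% FBS at 37 °C, 5% CO₂ until roughly 50–70% confluent, then cultured in 24-well plates and exposed to vehicle (DMSO) or test compound alone at 10 μM for 48 h. Percent growth inhibition measured by MTT assay; three replicates per treatment, assay repeated at least thrice.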
Background: Tetrazolium dyes change colour on reduction, which living cells bring about.

The nature of experiment [1]: Cytotoxicity against adriamycin-resistant human K562/A02 cells at 10 uM after 48 hrs by MTT assay. Type of experiment: functional. The settings on record: K562/A02, 48 h. A digest of the protocol: as §1
The next experiment has as its system KB. The experiment is described as follows: Cytotoxicity against human KB cells at 10 uM after 48 hrs by MTT assay. In kind it is functional. In short, it runs like this:
as §1

A short description of experiment [2]: Cytotoxicity against vincristine-resistant human KB/VCR cells at 10 uM after 48 hrs by MTT assay. In kind it is functional. A digest of the protocol: as §1
Another experiment concerns KB/VCR. Description: Reversal of P-gp-mediated multidrug resistance in human KB/VCR cells assessed as reversal factor, ratio of vincristine ID50 without drug to vincristine ID50 with drug at 10 uM after 48 hrs by MTT assay. Type of experiment: cell-based. In short, it runs like this:
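KB/VCR cells in RPMI 1640 with 10% FBS (37 °C, 5% CO₂) seeded at 6 × 10⁴/ml in 24-well plates. They were co-treated with a range of vincristine concentrations, with or without test compound at 10 μM, and viability read by MTT. Vincristine ID₅₀ was derived relative to untreated cells (100%). RF = ID₅₀ of vincristine alone / ID₅₀ with compound. Triplicates, repeated at least thrice.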

Turning to `Nc1nc2c(s1)-c1cccc(c1)Oc1ccc(O)cc1CCc1ccc(O)c(c1)Oc1ccc-2cc1`, the inhibition (commonly how much of the control response was suppressed) at 10 µM was 11.6% with K562, 10.1% in experiment [1], 0% with KB and 0% in experiment [2]. Further, in the experiment on KB/VCR, the Ratio came to 13.8.

Consider `COc1ccc2c(c1)CCc1ccc(OC)c(c1)Oc1ccc(cc1)C(O)C(Br)c1cccc(c1)O2` (centres undefined), for which the inhibition at 10 µM in the experiment with K562 was found to be 38.5%; in experiment [1] it was 11.9%; with KB, 2.82%; in experiment [2] it was 0%. Further, the Ratio with KB/VCR is 10.5.

Turning to `NNc1nc2c(s1)-c1cccc(c1)Oc1ccc(O)cc1CCc1ccc(O)c(c1)Oc1ccc-2cc1`, the inhibition at 10 µM in the experiment with K562 was found to be 37.1%; in experiment [1] it was 13.7%; with KB, 51.1%; in experiment [2], 19.4%.

As to `COc1ccc2c(c1)CCc1ccc(OC)c(c1)Oc1ccc(cc1)-c1nc(N)sc1-c1cccc(c1)O2`, the inhibition at 10 µM in the experiment with K562 turned out to be 58.7%; in experiment [1], 26.8%; in the experiment with KB it was 0%; in experiment [2], 0%. In the experiment on KB/VCR, the Ratio amounted to 12.3.

Consider `COc1ccc2c(c1)CCc1ccc(OC)c(c1)Oc1ccc(cc1)-c1nc(NN)sc1-c1cccc(c1)O2`, for which the inhibition at 10 µM in the experiment on K562 was found to be 32.1%; in experiment [1], 18.8%; in the experiment on KB, 0%; in experiment [2], 0%. The Ratio in the experiment with KB/VCR was found to be 10.6.
